Results on 16 compounds are retold here after ChEMBL document CHEMBL1828559, “Synthesis and characterization of high-affinity 4,4-difluoro-4-bora-3a,4a-diaza-s-indacene-labeled fluorescent ligands for human β-adrenoceptors” (J Med Chem, 2011).

As a reminder, the Kd is the equilibrium constant for the complex coming apart.

Experiment [1] concerns the target T1, Beta-3 adrenergic receptor (Homo sapiens, UniProt P13945). Kind of experiment: Antagonist activity at human beta-3 adrenergic receptor expressed in fenoterol-stimulated CHOK1 cells assessed as CRE-SPAP level by […]. Format: functional, cell-based, CHO-K1. The procedure, abridged: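 CHO-K1 cells stably co-expressing human β3-AR (790 fmol/mg protein) and a six-CRE SPAP reporter, grown to confluence. Fenoterol was the stimulating agonist. SPAP secreted into the medium was measured 5–6 h after agonist addition. Fixed antagonist concentrations of 10, 100 or 1000 nM were used. The Stephenson partial-agonist method was used where partial agonism occurred.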
Target sequence in this assay (P13945 whole entry): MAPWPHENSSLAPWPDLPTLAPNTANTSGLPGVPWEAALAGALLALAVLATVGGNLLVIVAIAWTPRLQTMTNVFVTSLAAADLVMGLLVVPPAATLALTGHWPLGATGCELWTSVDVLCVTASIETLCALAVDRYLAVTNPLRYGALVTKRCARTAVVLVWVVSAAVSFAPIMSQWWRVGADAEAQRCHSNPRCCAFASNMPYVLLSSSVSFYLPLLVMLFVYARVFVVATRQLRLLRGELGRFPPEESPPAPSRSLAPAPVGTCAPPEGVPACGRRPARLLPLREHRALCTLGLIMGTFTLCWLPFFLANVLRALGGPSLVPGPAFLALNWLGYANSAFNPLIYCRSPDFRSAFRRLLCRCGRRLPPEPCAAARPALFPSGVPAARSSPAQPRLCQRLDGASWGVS

The target in experiment [2] is T2, Beta-1 adrenergic receptor (Homo sapiens, UniProt P08588). As to the kind of experiment: Antagonist activity at human beta-1 adrenergic receptor site 2 expressed in CGP 12177-stimulated CHO-K1 cells assessed as CRE-SPAP level by […].
T2 sequence (P08588 whole entry): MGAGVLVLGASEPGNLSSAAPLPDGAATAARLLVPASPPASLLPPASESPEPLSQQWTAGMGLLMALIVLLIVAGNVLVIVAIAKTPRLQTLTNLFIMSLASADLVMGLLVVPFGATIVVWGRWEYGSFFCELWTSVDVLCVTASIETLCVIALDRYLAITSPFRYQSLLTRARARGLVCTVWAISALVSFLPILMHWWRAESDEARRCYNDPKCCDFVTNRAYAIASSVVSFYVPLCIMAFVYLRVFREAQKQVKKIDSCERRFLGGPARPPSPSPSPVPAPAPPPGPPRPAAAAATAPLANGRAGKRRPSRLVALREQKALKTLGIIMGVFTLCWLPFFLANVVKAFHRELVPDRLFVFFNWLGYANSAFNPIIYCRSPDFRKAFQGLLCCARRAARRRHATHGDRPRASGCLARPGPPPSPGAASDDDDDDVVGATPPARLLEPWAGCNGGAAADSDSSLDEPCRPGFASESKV
The target of experiment [3] is T3, Beta-2 adrenergic receptor (Homo sapiens, UniProt P07550). As to the kind of experiment: Antagonist activity at human beta-2 adrenergic receptor expressed in salbutamol-stimulated CHO-K1 cells assessed as CRE-SPAP level by […]. Format: functional, cell-based.
Target sequence in this assay (P07550 whole entry): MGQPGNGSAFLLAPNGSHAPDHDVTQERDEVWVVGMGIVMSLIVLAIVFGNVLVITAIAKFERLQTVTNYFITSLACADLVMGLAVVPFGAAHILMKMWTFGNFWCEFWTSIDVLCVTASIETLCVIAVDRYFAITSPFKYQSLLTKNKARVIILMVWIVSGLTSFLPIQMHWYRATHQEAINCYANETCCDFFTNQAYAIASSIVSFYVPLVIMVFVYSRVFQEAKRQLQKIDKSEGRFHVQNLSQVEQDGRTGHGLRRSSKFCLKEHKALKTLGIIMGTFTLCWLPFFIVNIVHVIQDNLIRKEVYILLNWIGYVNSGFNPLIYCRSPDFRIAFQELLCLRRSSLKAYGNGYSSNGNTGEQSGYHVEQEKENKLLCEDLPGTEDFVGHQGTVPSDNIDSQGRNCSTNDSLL
Experiment [4] concerns the target T1, Beta-3 adrenergic receptor. Kind of experiment: Displacement of [3H]-CGP 12177 from human beta-3 adrenergic receptor expressed in CHOK1 cells. The class given is cell-based, CHO-K1.
Target sequence in this assay (P13945 whole entry): as the sequence (P13945 whole entry) above
The target of experiment [5] is T2, Beta-1 adrenergic receptor. As to the kind of experiment: biochemical.
Experiment [6] has as its target T3, Beta-2 adrenergic receptor. As to the kind of experiment: Displacement of [3H]-CGP 12177 from human beta-2 adrenergic receptor expressed in CHOK1 cells. The class given is cell-based, CHO-K1.
Target sequence in this assay (P07550 whole entry): as the sequence (P07550 whole entry) above
In experiment [7] the target is T2, Beta-1 adrenergic receptor. Kind of experiment: Antagonist activity at human beta-1 adrenergic receptor site 1 expressed in cimeterol-stimulated CHO-K1 cells assessed as CRE-SPAP level by […]. The class given is functional, cell-based.
The target in experiment [8] is T3, Beta-2 adrenergic receptor. Kind of experiment: Binding affinity to human beta-2 adrenergic receptor expressed in CHOK1 cells at 3 nM after 18 hrs by confocal imaging. Format: cell-based. The settings on record: CHO-K1. The method, boiled down: (§1)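 Live confocal imaging at room temperature in HEPES-buffered saline. CHO-K1 cells expressing human β2-AR were grown at least 18 h to 80–100% confluence. Where used, antagonists (ICI 118551 1–100 nM; CGP 20712A) were preincubated for 30 min, then 3 nM fluorescent ligand was added for 10 min. Imaging was done in its continued presence, with 633 nm excitation and emission through a 650 nm long-pass filter. Control CHO-K1 cells lacked the receptor.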
Target sequence in this assay (P07550 whole entry, looked up): as the sequence (P07550 whole entry) above

Experiment [9] addresses T3, Beta-2 adrenergic receptor. Kind of experiment: Binding affinity to human beta-2 adrenergic receptor expressed in CHOK1 cells at 3 nM preincubated with > 10 uM beta-1 adrenergic receptor antagonist CGP 20712A for 30 mins measured after 18 hrs by confocal imaging. The class given is cell-based. Conditions: CHO-K1. The procedure, abridged:
as §1
Target sequence in this assay (P07550 whole entry, looked up): as the sequence (P07550 whole entry) above

Experiment [10] concerns the target T3, Beta-2 adrenergic receptor. As to the kind of experiment: Binding affinity to human beta-2 adrenergic receptor expressed in CHOK1 cells at 3 nM preincubated with 1 to 100 nM beta-2 adrenergic receptor antagonist ICI 118551 for 30 mins measured after 18 hrs by confocal imaging. The settings on record: CHO-K1. The class given is cell-based. The procedure, abridged:
as §1
Target sequence in this assay (P07550 whole entry, looked up): as the sequence (P07550 whole entry) above

The target of experiment [11] is T1, Beta-3 adrenergic receptor. As to the kind of experiment: Partial agonist activity at human beta-3 adrenergic receptor expressed in CHOK1 cells assessed as CRE-SPAP production at 1 uM by […] relative to 10 uM isoprenaline. Format: functional, cell-based. Conditions: CHO-K1. The procedure, abridged: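 CHO-K1 cells co-expressing human β3-AR and a CRE-SPAP reporter. SPAP secretion was measured 5–6 h after ligand addition. The response to 1 μM ligand alone is expressed as a percentage of the response to 10 μM isoprenaline within the same experiment. Values are mean ± SE of n separate experiments.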
Target sequence in this assay (P13945 whole entry, looked up): as the sequence (P13945 whole entry) above

Active and inactive are the calls of the source. The rule behind the calls is not given here. Bounds are passed on as bounds.

With `O=C(CCCCCNC(=O)COc1ccc(/C=C/c2ccc3n2[B-](F)(F)[N+]2=C(c4cccs4)C=CC2=C3)cc1)NCCNC[C@H](O)COc1cccc2ccccc12`, the dissociation constant (Kd) in experiment [1] was 26.3 nM; in [2] it was 91.2 nM; in [3], 0.427 nM; in experiment [4], 44.7 nM; in experiment [5], 36.3 nM; in experiment [6], 1.38 nM. Also, the Kd in experiment [7] was 8.32 nM.
Take `O=C(CCCCCNC(=O)COc1ccc(/C=C/c2ccc3n2[B-](F)(F)[N+]2=C(c4cccs4)C=CC2=C3)cc1)NCCCCNC[C@H](O)COc1cccc2ccccc12`: the Kd in [1] is 151 nM; in [2], 182 nM; in experiment [3], 0.275 nM; in experiment [4], 123 nM; in experiment [5] it was 33.1 nM; in experiment [6] it was 0.724 nM. The dissociation constant (Kd) in [7] was 13.5 nM.
Take `O=C(CCCCCNC(=O)COc1ccc(/C=C/c2ccc3n2[B-](F)(F)[N+]2=C(c4cccs4)C=CC2=C3)cc1)NCCCCCCCCNC[C@H](O)COc1cccc2ccccc12`: the Kd is 141 nM in experiment [1]; 794 nM in experiment [2]; 1.74 nM in [3]; 67.6 nM in experiment [4]; 186 nM in experiment [5]; 7.08 nM in [6]. Further, the Kd in experiment [7] is 52.5 nM.
For the compound `O=C(CCCCCNC(=O)COc1ccc(/C=C/c2ccc3n2[B-](F)(F)[N+]2=C(c4cccs4)C=CC2=C3)cc1)NCCOCCOCCNC[C@H](O)COc1cccc2ccccc12`, the Kd in experiment [1] was 107 nM; in [2], 67.6 nM; in experiment [3], 0.295 nM; in [4], 81.3 nM; in experiment [5], 17.4 nM; in experiment [6] it was 0.617 nM. In addition, in experiment [7], the dissociation constant (Kd) was 3.47 nM. In addition, the outcome in experiment [8], in experiment [9] and in [10] was inactive.
On to `C=CCc1ccccc1OC[C@@H](O)CNCCNC(=O)CCCCCNC(=O)COc1ccc(/C=C/c2ccc3n2[B-](F)(F)[N+]2=C(c4cccs4)C=CC2=C3)cc1`, for which the dissociation constant (Kd) was 41.7 nM in experiment [1]; 74.1 nM in [2]; 1.82 nM in [3]; 69.2 nM in [4]; 91.2 nM in [5]; 2.88 nM in experiment [6]. In addition, in experiment [7], the dissociation constant Kd is 46.8 nM. Besides, in [11], the Activity is 56.6%.
In the case of `C=CCc1ccccc1OC[C@@H](O)CNCCOCCOCCNC(=O)CCCCCNC(=O)COc1ccc(/C=C/c2ccc3n2[B-](F)(F)[N+]2=C(c4cccs4)C=CC2=C3)cc1`, the Kd in experiment [1] was 61.7 nM; in experiment [2] it was 41.7 nM; in experiment [3], 0.427 nM; in experiment [4], 100 nM; in [5], 22.4 nM; in experiment [6], 0.933 nM. For the same compound, the dissociation constant Kd in experiment [7] is 7.59 nM. Besides, in experiment [11], the Activity is 63.5%.
Turning to `C=CCc1ccccc1OCC(O)CNC(C)C` (stereo not drawn), in experiment [11], the Activity was determined as 62.4%.
Turning to `CC(C)NCC(O)COc1cccc2[nH]ccc12` (stereo not drawn), in experiment [11], the Activity was 85.2%.
For `O=C(CCCCCNC(=O)COc1ccc(/C=C/c2ccc3n2[B-](F)(F)[N+]2=C(c4cccs4)C=CC2=C3)cc1)NCCNCC(O)COc1cccc2ccccc12` (racemic), the Kd in experiment [1] was 63.1 nM; in experiment [2] it was 355 nM; in experiment [3], 2.57 nM; in experiment [4], 93.3 nM; in [5] it was 89.1 nM; in experiment [6], 2.75 nM. In addition, in experiment [7], the Kd was 75.9 nM.
With `O=C(CCCCCNC(=O)COc1ccc(/C=C/c2ccc3n2[B-](F)(F)[N+]2=C(c4cccs4)C=CC2=C3)cc1)NCCCCNCC(O)COc1cccc2ccccc12` (racemic), the Kd was 79.4 nM in experiment [1]; 240 nM in experiment [2]; 0.741 nM in [3]; 105 nM in [4]; 56.2 nM in [5]; 1.35 nM in experiment [6]. Further, in [7], the Kd is 30.9 nM.
In the case of `O=C(CCCCCNC(=O)COc1ccc(/C=C/c2ccc3n2[B-](F)(F)[N+]2=C(c4cccs4)C=CC2=C3)cc1)NCCCCCCCCNCC(O)COc1cccc2ccccc12` (racemic), the dissociation constant (Kd) in experiment [1] is 115 nM; in experiment [2] it was less than 1000 nM; in experiment [3], 2.51 nM; in experiment [4], 77.6 nM; in [6], 5.75 nM; in experiment [7], 219 nM.
For `O=C(CCCCCNC(=O)COc1ccc(/C=C/c2ccc3n2[B-](F)(F)[N+]2=C(c4cccs4)C=CC2=C3)cc1)NCCOCCOCCNCC(O)COc1cccc2ccccc12` (racemic), the Kd was 57.5 nM in [1]; 112 nM in [2]; 0.437 nM in experiment [3]; 295 nM in [4]; 72.4 nM in experiment [5]; 3.31 nM in [6]. Also, the Kd in [7] is 41.7 nM.
Turning to `C=CCc1ccccc1OCC(O)CNCCNC(=O)CCCCCNC(=O)COc1ccc(/C=C/c2ccc3n2[B-](F)(F)[N+]2=C(c4cccs4)C=CC2=C3)cc1` (racemic), the dissociation constant (Kd) in experiment [1] is 23.4 nM; in experiment [2], 120 nM; in experiment [3] it was 1.58 nM; in experiment [4], 46.8 nM; in [5], 55 nM; in experiment [6], 2.34 nM. Further, the equilibrium dissociation constant (Kd) in experiment [7] was 43.7 nM. In addition, the Activity in [11] came to 60.6%.
Turning to `C=CCc1ccccc1OCC(O)CNCCOCCOCCNC(=O)CCCCCNC(=O)COc1ccc(/C=C/c2ccc3n2[B-](F)(F)[N+]2=C(c4cccs4)C=CC2=C3)cc1` (racemic), the dissociation constant (Kd) in experiment [1] was 57.5 nM; in experiment [2] it was 77.6 nM; in [3] it was 0.617 nM; in experiment [4] it was 81.3 nM; in experiment [5], 31.6 nM; in [6], 1.23 nM. The Kd in [7] was 17.4 nM. The Activity in experiment [11] was found to be 49.6%.
For the compound `O=C(CCCCCNC(=O)COc1ccc(/C=C/c2ccc3n2[B-](F)(F)[N+]2=C(c4cccs4)C=CC2=C3)cc1)NCCNCC(O)COc1cccc2[nH]ccc12` (racemic), the Kd was 178 nM in experiment [1]; less than 1000 nM in experiment [2]; 30.2 nM in experiment [3]; 331 nM in [4]; 871 nM in experiment [5]; 46.8 nM in experiment [6]. The Kd in [7] was 302 nM. In addition, in experiment [11], the Activity was found to be 49.4%.
Regarding `O=C(CCCCCNC(=O)COc1ccc(/C=C/c2ccc3n2[B-](F)(F)[N+]2=C(c4cccs4)C=CC2=C3)cc1)NCCOCCOCCNCC(O)COc1cccc2[nH]ccc12` (racemic), the dissociation constant Kd in experiment [1] was 288 nM; in experiment [2], less than 1000 nM; in experiment [3], 7.24 nM; in [4], 380 nM; in experiment [5], 97.7 nM; in experiment [6], 11 nM. In experiment [7], the dissociation constant Kd is 38 nM. Besides, in [11], the Activity came to 53.2%.
